Compound activity from PubChem BioAssay.
S1P4 antagonist = S1P4 receptor antagonists, primary screen, cell-based. Sphingosine 1-phosphate receptor 4 (Homo sapiens), O95977. S1P4-expressing cells, antagonist mode, reporter read-out. inhibition, % at 4.98 µM. hit rate 0.26% among 220,000; in the data active = inhibition above about 29%;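 note: 0% = wells stimulated with agonist and 100% = vehicle wells without agonist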
Target sequence (O95977 whole entry, looked up): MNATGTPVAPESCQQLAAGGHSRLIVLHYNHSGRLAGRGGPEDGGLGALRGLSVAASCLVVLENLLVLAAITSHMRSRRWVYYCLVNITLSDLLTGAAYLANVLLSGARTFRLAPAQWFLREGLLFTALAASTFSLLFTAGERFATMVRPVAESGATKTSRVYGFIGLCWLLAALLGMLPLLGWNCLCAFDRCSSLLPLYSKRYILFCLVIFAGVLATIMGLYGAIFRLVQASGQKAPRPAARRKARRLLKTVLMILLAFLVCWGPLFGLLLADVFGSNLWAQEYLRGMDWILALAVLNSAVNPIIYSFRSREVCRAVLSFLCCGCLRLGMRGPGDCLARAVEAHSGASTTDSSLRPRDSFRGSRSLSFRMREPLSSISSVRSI
Mdm2 ligase inh = MDM2-luciferase reporter signal enhancers, primary screen, MDM2 E3 ligase inhibitor project, cell-based, luminescence, 1536-well; cell-based MDM2 ubiquitination luciferase reporter, 2 h; 0 = plate control, 100 = twice control, blank-subtracted; signal enhancement, % at 5 µM; hit rate 0.11% among 210,000; AID 1230, 2008;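 active = signal enhancement of 30% or more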;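 note: luminescence tracks abundance of the self-degrading MDM2-luciferase fusion protein; higher signal means inhibition of MDM2 E3 ligase activity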
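system = mammalian cells stably expressing self-ubiquitinating, self-degrading MDM2 E3–luciferase fusion | quantity = 2000 cells per well seeded | incubation = 4 h cell settling then 2 h compound exposure, 37 °C | signal = SteadyLite luminescence, 15 min reagent step | benchmarks = plate control and blank wells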
S1P4 ag = S1P4 receptor agonists, primary screen, cell-based | activation, % at 4.98 µM | Sphingosine 1-phosphate receptor 4 (Homo sapiens), O95977 | hit rate 0.35% among 220,000 | AID 1509, 2009 | S1P4-expressing cell line, agonist reporter assay; in the data active = activation above about 11%;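 note: 0% = DMSO vehicle and 100% = reference agonist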
Lmaj promast = Leishmania major promastigote growth inhibition, primary screen; hit rate 9% among 200,000; inhibition, % at 10 µM; AID 1063, 2008; Leishmania major promastigotes, resazurin fluorescence viability; in the data active = inhibition above about 50%;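 note: promastigotes grown with compound for 44 hours at 28 °C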
S1P3 antag = S1P3 receptor antagonists, primary screen, cell-based. inhibition, % at 4.98 µM. AID 485, 2006. CHO S1P3 NFAT-BLA reporter, FRET fluorescence, antagonist mode. Sphingosine 1-phosphate receptor 3 (Homo sapiens), Q99500. hit rate 0.27% among 170,000;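 active = inhibition above the plate cutoff, the mean inhibition of test wells on that plate plus 3 SD, cut at about 28% in these data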;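 note: cells challenged with S1P at its EC80 of 0.8 µM; blue over green emission ratio from cleaved BLA substrate after 4 h stimulation; 0% = S1P-stimulated wells and 100% = unstimulated DMSO-only wells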
* = called active by the depositor; x = no result given. The sample as a whole holds a higher share of hits than the screen did.

SMILES	S1P4 antagonist	Mdm2 ligase inh	S1P4 ag	Lmaj promast	S1P3 antag
CCc1ccc(Nc2nnc(SCC(=O)NCCN3C(=O)CSC3=O)s2)cc1	-9.8	-18.4	-0.9	23.7	-16.1
CCN(CC)CCn1c(NCc2ccco2)nc2ccccc21	4.7	-5.8	-1.1	1.4	x
COCCNCCCCOc1ccccc1-c1ccccc1	-23.7	2.5	-0.6	51.7*	2.4
CC(=O)NNC(=S)NC(=O)c1cccc([N+](=O)[O-])c1	-5.8	-4.0	0.6	67.6*	-5.0
Cc1ccc(-n2nc(C)c(/C=N/NC(=O)c3cccnc3)c2Cl)cc1	12.5	1.4	-1.6	56.7*	-3.7
COc1ccc(CCNC(=O)Cn2cc(C(F)(F)F)cc(Cl)c2=O)cc1OC	-2.9	-0.7	-1.4	-4.6	0.5
O=C(CCc1ccccc1)NNC(=S)NC(=O)c1ccccc1	5.3	-0.8	2.0	25.4	x
CCN(CC)c1ccc(/C=C2/C(=O)c3ccc(C(=O)O)cc3C2=O)cc1	-5.3	63.3*	-1.6	42.1	-4.9
Cc1c(-c2ccccc2)oc2c(C(=O)OCC(=O)Nc3ccc(C(N)=O)cc3)cccc2c1=O	-11.7	-7.0	-1.8	53.2*	0.6
O=C(NC1CCCCC1)C(c1cccs1)N(C(=O)Cc1c[nH]c2ccccc12)c1ccc(F)cc1 (stereo unspecified)	16.9	-13.6	-0.7	74.7*	x
O=C(c1cccc(F)c1)N1CCCC(C(=O)N2CCN(c3ccccc3)CC2)C1 (stereo unspecified)	-23.7	-36.2	1.0	x	-9.5
c1ccc(Cn2nnc3c(N4CCCCCC4)ncnc32)cc1	8.5	-13.5	-0.5	5.9	-17.4
N#Cc1ccccc1NC(=O)C1CC(=O)N(c2ccc3c4c(cccc24)CC3)C1 (stereo unspecified)	-18.0	-11.4	-0.3	57.4*	-9.2
COc1cc(CNC2CCCC2)cc(Cl)c1OCc1ccccc1F	21.1	1.2	1.5	100.1*	x
CCC(C)C(NC(=O)C(C)NC(=O)CNC(=O)CNC(=O)OCc1ccccc1)C(=O)OC (stereo unspecified)	-3.5	-5.0	-0.5	-5.7	x
O=C1CN(C(=O)CSc2nc3ccccc3c(=O)n2CCCN2CCOCC2)c2ccccc2N1	15.5	-6.7	-0.5	x	-8.6
CS(=O)(=O)ON=C1CCN(S(=O)(=O)c2ccccc2)CC1	-11.4	-25.8	0.4	-6.1	12.3
CCOC(=O)Cc1csc(NC(=S)NC(=O)c2ccc([N+](=O)[O-])cc2)n1	-11.6	-13.6	0.4	74.7*	0.6
CNC(=O)c1ccc(Nc2nnc(-c3ccc(C)c(S(=O)(=O)NCC4CCCO4)c3)c3ccccc23)cc1 (stereo unspecified)	4.9	-4.6	1.2	-4.1	7.7
CCOC(=O)c1c(NC(=O)CSc2ncnc3ccccc23)sc(C)c1C	-20.4	-4.8	1.1	76.6*	7.1
Cc1nc2ccc(S(=O)(=O)c3ccc4nc(C)[nH]c4c3)cc2[nH]1	-9.3	-14.1	0.9	-9.7	x
CCN(c1ccccc1)S(=O)(=O)c1ccc(C(=O)Nc2nnc(C3CC3)o2)cc1	-1.4	-5.1	-0.9	94.0*	-3.1
CC(=O)Nc1ccc(NC(=S)NC(=O)c2ccc([N+](=O)[O-])cc2)cc1	-5.3	-5.5	-0.9	62.7*	-10.5
CCOC(=O)C1CCN(CCC(=O)Nc2cccc(Cl)c2C)CC1	-0.8	7.2	0.5	94.0*	x
O=C(CC(SCCO)c1ccc(F)cc1)c1ccco1 (stereo unspecified)	-0.3	-8.6	-0.3	83.7*	-10.3
SMILES	S1P4 antagonist	Mdm2 ligase inh	S1P4 ag	Lmaj promast	S1P3 antag
CC(C)CN(CC(C)C)S(=O)(=O)N1CCC(C(=O)NCc2ccc3c(c2)OCO3)CC1	-5.7	-24.3	-0.3	17.8	6.7
COc1ccc(OC(=O)c2cnn(-c3ccccc3)c2C)cc1	-9.4	-8.6	-1.7	-7.9	x
Cc1cc(C(=O)NCC23CC4CC(CC(C4)C2)C3)c(C)o1	-12.5	0.1	-0.4	-1.9	13.1
COC(=O)c1ccc(N2CCN(CC(=O)c3ccc(-c4ccccc4)cc3)CC2)c([N+](=O)[O-])c1	-11.6	-5.2	3.9	19.0	x
COc1ccccc1-n1c(SCC(=O)c2ccc(O)cc2O)nc2cc([N+](=O)[O-])ccc21	-3.0	6.2	-0.3	51.4*	7.7
COc1cc(C(C(=O)NC2CCCCC2)N(C(=O)Cc2c[nH]c3ccccc23)c2ccc(C)cc2)cc(OC)c1OC (stereo unspecified)	6.7	-22.9	-3.4	89.9*	-3.1
C[C@H]1O[C@H](O[C@H]2[C@H](O)[C@@H](O)[C@@H](O[C@H]3[C@H](O)[C@@H](O)C(O)O[C@@H]3CO)O[C@@H]2CO)[C@H](O)[C@@H](O)[C@@H]1N[C@H]1C=C(CO)[C@@H](O)[C@H](O)[C@H]1O (stereo partly specified)	-1.3	x	0.6	x	-2.7
COC(=O)CNC(=O)CSc1nc(N)cc(=O)[nH]1	-5.2	-15.3	-5.8	-2.8	x
Cc1ccc(C(=O)CNc2ccc(Cl)cc2)cc1	-6.0	-15.3	0.1	6.0	1.1
O=C(Nc1ccncc1)c1cn(-c2ccccc2)nc1-c1cccs1	-10.8	-21.3	-1.5	94.8*	x
COc1ccccc1C(C[N+](=O)[O-])c1c(N)n(C)c(=O)n(C)c1=O (stereo unspecified)	5.5	-6.8	1.6	x	-46.2
O=C(CSc1nc2c(c(=O)n1-c1ccc(Cl)cc1)SCC2)Nc1ccc2c(c1)OCCO2	-6.3	-3.6	-0.6	5.5	-1.4
Cc1ccc(S(=O)(=O)NC(C)(C)CSc2ccccn2)cc1	1.9	-7.8	0.3	-1.4	2.0
CN(C)CCCNc1oc(-c2ccc(Cl)cc2)nc1C#N	-19.6	-1.4	1.5	82.9*	-9.6
CCCn1c(NCc2ccc3c(c2)OCO3)nc2ccccc21	-2.6	-2.0	1.2	82.1*	15.2
O=C(CSc1ccc(-c2cccc([N+](=O)[O-])c2)nn1)NC1CCCC1	-8.7	4.4	9.5	-4.6	-29.4
Cc1ccc(-n2cc(CNCCCn3ccnc3C)c(-c3ccc(F)cc3)n2)cc1	-6.7	-7.7	2.3	100.5*	3.8
O=C(Oc1ccccc1/C=C\C(=O)c1cc2ccccc2o1)c1ccccc1	1.5	-13.8	0.1	92.0*	2.5
O=C1/C(=C\c2cccnc2)CCc2ccccc21	-1.5	-15.1	1.4	100.3*	x
COCCNc1oc(-c2ccc(Cl)cc2)nc1C#N	-2.7	-12.8	1.3	-14.7	x
CCOC(=O)c1cnc(SCC(=O)c2ccccc2)nc1N	-0.6	-57.1	-0.2	-4.3	15.1
O=[N+]([O-])c1ccc(/C=N/Nc2nc(N3CCCCC3)nc(N3CCCCC3)n2)o1	0.5	-2.9	-4.6	100.3*	x
CCN(c1ccccc1)S(=O)(=O)c1ccc(C(=O)Nc2nnc(-c3ccco3)o2)cc1	-16.8	-6.4	-0.7	98.9*	-9.0
COc1cc2c(cc1OC)C(C(=O)N1CCN(c3ccccc3)CC1)C(c1cccs1)N(C)C2=O (stereo unspecified)	-6.5	-9.9	1.4	-5.6	x
